Measurements published in ChEMBL document CHEMBL1629713, “Discovery of benzoylisoindolines as a novel class of potent, selective and orally active GlyT1 inhibitors” (Bioorg Med Chem Lett, 2010).
Values after ≈ are worked out from the molar mass of the structure shown.

Columns and labels:
Mus musculus = test: Antipsychotic activity in po dosed mouse assessed as inhibition of L-687414-induced hyperlocomotion after 60 mins; assay type: functional; conditions: 1 h, read-out: ID50 (the source's name)
Outline: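 Mice given compound orally, n = 8 per group; hyperlocomotion induced by L-687,414. Horizontal activity counts recorded over a 60-min period and reported as group means. ID50 (mg/kg) derived from dose-dependent inhibition of the L-687,414-induced response.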

[1] = Aqueous solubility of the compound by lyophilisate solubility assay; assay type: physicochemical; conditions: buffer
Outline: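 LYSA: compound in DMSO solution lyophilized, then dissolved in 0.05 M phosphate buffer pH 6.5, stirred 1 h and shaken 2 h; solubility in µg/ml.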

[2] = Permeability of the compound by PAMPA; assay type: ADME; conditions: read-out: permeability
Outline: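 PAMPA: permeation constant Pe (10^-6 cm/s) measured through artificial membranes.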

[3] = molecular target: T1, Sodium- and chloride-dependent glycine transporter 2 (Homo sapiens, UniProt Q9Y345); test: Inhibition of human GlyT2 expressed in CHO cells assessed as inhibition of [3H]glycine uptake by liquid scintillation counting; assay type: cell-based
T1 sequence (Q9Y345 whole entry): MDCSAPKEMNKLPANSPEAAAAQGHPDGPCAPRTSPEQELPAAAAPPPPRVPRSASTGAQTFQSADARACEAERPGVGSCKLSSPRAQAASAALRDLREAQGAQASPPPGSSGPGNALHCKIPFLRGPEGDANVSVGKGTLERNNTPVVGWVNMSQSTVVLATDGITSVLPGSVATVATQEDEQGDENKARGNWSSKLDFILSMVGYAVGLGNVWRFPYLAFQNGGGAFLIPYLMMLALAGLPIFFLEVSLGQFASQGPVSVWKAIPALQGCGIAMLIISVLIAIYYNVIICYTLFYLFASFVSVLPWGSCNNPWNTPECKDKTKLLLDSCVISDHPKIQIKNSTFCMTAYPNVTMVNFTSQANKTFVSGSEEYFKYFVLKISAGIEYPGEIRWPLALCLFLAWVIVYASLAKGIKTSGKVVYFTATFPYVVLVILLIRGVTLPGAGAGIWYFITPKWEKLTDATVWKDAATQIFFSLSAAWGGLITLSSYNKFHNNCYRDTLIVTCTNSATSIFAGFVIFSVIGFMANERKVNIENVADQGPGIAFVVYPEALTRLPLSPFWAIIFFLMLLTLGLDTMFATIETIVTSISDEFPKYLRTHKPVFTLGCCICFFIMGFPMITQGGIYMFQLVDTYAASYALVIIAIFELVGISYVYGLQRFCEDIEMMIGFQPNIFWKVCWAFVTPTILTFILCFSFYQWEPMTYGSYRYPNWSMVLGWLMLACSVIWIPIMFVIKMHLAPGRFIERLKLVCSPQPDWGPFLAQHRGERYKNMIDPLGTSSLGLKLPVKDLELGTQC
Outline: (§1)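 [3H]-glycine uptake inhibition in cells transfected with human GlyT1 or human GlyT2 cDNA. EC50 values averaged from at least two independent experiments.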

[4] = molecular target: T2, Sodium- and chloride-dependent glycine transporter 1 (Homo sapiens, UniProt P48067); test: Inhibition of human GlyT1 expressed in CHO cells assessed as inhibition of [3H]glycine uptake by liquid scintillation counting; assay type: cell-based; outline: as §1
T2 sequence (P48067 whole entry): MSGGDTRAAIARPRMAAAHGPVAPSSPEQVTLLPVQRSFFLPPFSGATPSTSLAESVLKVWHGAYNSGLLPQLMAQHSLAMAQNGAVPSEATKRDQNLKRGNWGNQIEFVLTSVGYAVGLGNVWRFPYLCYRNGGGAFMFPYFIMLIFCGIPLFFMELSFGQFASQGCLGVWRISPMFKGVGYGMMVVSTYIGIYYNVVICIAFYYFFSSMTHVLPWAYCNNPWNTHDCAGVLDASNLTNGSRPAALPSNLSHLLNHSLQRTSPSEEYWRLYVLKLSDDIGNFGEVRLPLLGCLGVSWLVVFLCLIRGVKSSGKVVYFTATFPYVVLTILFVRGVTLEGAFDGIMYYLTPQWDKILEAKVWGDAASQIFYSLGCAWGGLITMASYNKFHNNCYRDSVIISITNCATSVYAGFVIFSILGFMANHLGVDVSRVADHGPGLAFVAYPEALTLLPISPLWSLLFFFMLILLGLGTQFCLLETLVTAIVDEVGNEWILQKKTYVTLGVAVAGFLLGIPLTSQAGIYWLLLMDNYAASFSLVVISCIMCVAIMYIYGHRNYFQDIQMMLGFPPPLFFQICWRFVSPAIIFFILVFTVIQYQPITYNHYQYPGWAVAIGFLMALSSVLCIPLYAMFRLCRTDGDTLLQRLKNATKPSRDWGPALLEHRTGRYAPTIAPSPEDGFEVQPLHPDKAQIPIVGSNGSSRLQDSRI

hERG (KCNH2) = hERG (KCNH2) (Homo sapiens, UniProt Q12809); test: Inhibition of human ERG at 10 uM by patch clamp assay
Chain of hERG (KCNH2) (Q12809 whole entry): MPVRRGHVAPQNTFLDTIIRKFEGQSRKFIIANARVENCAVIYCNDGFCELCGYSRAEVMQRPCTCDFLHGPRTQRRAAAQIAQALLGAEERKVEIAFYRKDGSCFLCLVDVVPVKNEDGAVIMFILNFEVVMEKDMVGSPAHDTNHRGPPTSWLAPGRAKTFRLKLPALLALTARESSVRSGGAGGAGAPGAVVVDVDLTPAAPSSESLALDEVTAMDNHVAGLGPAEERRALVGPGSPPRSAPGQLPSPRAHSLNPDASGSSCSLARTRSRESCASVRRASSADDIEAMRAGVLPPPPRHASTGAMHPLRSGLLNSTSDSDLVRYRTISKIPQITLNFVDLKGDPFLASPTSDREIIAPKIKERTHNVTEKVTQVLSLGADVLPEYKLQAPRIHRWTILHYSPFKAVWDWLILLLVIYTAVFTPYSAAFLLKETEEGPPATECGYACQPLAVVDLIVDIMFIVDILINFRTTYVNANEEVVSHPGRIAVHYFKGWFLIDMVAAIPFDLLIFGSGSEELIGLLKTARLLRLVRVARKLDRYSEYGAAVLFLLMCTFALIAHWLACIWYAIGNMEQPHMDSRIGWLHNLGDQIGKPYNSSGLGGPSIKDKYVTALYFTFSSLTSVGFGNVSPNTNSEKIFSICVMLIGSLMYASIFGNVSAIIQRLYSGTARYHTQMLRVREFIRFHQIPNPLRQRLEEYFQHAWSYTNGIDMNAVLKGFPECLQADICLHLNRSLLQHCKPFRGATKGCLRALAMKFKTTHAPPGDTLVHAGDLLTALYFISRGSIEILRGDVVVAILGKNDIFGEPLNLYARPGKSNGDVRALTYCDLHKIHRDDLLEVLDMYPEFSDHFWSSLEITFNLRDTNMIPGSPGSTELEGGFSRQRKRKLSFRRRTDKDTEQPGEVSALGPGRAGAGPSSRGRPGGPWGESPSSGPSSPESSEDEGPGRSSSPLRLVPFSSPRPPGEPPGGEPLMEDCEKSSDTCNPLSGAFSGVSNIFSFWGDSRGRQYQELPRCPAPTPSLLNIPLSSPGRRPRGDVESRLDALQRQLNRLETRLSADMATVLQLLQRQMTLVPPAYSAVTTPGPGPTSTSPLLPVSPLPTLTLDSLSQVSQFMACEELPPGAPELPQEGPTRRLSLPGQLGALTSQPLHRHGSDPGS
Outline: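 hERG block measured by patch clamp at 10 µM; values averaged from at least two independent experiments.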

[5] = molecular target: T2, Sodium- and chloride-dependent glycine transporter 1; test: Inhibition of human GlyT1; outline: as §1
Cytochrome P450 2C9 = Cytochrome P450 2C9 (Homo sapiens, UniProt P11712); test: Inhibition of CYP2C9; assay type: ADME
Chain of Cytochrome P450 2C9 (P11712 whole entry): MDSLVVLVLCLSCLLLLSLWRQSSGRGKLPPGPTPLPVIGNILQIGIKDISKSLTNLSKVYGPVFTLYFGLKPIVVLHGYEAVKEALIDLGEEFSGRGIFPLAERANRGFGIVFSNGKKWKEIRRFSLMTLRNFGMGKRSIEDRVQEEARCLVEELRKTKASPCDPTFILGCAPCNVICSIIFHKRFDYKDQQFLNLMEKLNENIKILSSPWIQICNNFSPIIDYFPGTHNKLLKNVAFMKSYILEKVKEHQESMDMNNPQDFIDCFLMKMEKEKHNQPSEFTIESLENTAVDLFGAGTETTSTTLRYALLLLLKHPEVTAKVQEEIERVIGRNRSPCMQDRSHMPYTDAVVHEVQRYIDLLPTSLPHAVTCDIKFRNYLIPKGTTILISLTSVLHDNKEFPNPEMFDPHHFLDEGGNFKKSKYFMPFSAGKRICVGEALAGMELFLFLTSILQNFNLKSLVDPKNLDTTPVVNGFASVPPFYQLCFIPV

Homo sapiens = organism: Homo sapiens; test: Selectivity ratio of EC50 for human GlyT2 to EC50 for human GlyT1
Outline: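 Ratio of the two EC50s from a [³H]-glycine uptake inhibition assay run in cells transfected with human GlyT1 cDNA or human GlyT2 cDNA. Each EC50 is the average of at least two independent experiments.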

Cytochrome P450 2D6 = Cytochrome P450 2D6 (Homo sapiens, UniProt P10635); test: Inhibition of CYP2D6; assay type: ADME
Chain of Cytochrome P450 2D6 (P10635 whole entry): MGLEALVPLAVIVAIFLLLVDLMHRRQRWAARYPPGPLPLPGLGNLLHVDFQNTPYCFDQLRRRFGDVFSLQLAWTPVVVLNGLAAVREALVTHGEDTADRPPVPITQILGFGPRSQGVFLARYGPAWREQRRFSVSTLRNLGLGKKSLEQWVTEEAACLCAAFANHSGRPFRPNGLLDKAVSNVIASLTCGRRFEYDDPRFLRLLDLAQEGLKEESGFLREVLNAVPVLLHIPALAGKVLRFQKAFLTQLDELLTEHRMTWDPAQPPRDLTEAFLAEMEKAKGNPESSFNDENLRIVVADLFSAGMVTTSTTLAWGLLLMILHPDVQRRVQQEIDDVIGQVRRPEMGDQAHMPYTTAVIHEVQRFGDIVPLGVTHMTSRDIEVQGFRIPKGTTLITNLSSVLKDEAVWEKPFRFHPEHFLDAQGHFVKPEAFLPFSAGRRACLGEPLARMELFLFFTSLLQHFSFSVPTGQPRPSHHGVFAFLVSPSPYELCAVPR

Cytochrome P450 3A4 = Cytochrome P450 3A4 (Homo sapiens, UniProt P08684); test: Inhibition of CYP3A4; assay type: ADME
Chain of Cytochrome P450 3A4 (P08684 whole entry): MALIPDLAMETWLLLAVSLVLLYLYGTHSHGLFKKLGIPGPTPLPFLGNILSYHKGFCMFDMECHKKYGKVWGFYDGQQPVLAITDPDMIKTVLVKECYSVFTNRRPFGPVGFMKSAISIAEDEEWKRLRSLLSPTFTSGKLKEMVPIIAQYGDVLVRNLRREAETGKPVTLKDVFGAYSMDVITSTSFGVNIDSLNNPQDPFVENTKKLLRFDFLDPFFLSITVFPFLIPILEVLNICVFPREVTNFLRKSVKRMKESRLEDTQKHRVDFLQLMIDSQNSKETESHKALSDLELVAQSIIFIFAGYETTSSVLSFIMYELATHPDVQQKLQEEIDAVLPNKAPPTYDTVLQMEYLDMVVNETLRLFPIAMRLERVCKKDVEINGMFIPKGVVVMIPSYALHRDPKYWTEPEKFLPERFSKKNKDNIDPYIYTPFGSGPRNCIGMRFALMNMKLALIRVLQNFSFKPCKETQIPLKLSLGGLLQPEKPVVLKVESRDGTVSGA

[6] = Intrinsic clearance in mouse liver microsomes assessed per mg of protein; assay type: ADME, Microsome
[7] = molecular target: T1, Sodium- and chloride-dependent glycine transporter 2; test: Inhibition of human GlyT2; outline: as §1
[8] = Intrinsic clearance in human liver microsomes assessed per mg of protein; assay type: ADME, Microsome
[9] = Volume of distribution in rat; assay type: ADME, organism-based; conditions: in vivo
[10] = Oral bioavailability in rat; assay type: ADME, organism-based; conditions: in vivo
[11] = Clearance in rat; assay type: ADME, organism-based; conditions: in vivo
[12] = Ratio of drug level in brain to plasma in rat; assay type: ADME; conditions: read-out: BPR

| SMILES | ED50 (Mus musculus) [mg/kg] | solubility [1] [µg/mL] | Papp [2] [×10⁻⁶ cm/s] | EC50 [3] [nM] | EC50 [4] [nM] | also measured |
| --- | --- | --- | --- | --- | --- | --- |
| CS(=O)(=O)c1ccc(-c2ccc(F)cc2)c(C(=O)N2Cc3ccc(C4CCOCC4)cc3C2)c1 | 0.3 | 15 (≈ 31.3 µM) | 1.4 | > 30000 | 16 | inhibition at 10 µM (hERG (KCNH2)): 36% |
| CS(=O)(=O)c1ccc(OCCC(F)(F)F)c(C(=O)N2Cc3cc(C(F)(F)F)cnc3C2)c1 | 3 | 513 (≈ 1060 µM) | 4.3 | > 30000 | 111 |  |
| C[C@H](Oc1ccc(S(C)(=O)=O)cc1C(=O)N1Cc2ccc(-c3ccccn3)cc2C1)C(F)(F)F |  | 30 (≈ 61.2 µM) | 0.8 | > 30000 | 84 |  |
| COc1cccc2c1CN(C(=O)c1cc(S(C)(=O)=O)ccc1O[C@@H](C)C(F)(F)F)C2 |  | 85 (≈ 192 µM) | 4.8 | > 30000 | 1940 |  |
| C[C@H](Oc1ccc(S(C)(=O)=O)cc1C(=O)N1Cc2cccc(C#N)c2C1)C(F)(F)F |  | 259 (≈ 591 µM) | 0.8 | > 30000 | 770 |  |
| C[C@H](Oc1ccc(S(C)(=O)=O)cc1C(=O)N1Cc2ccc(Cl)cc2C1)C(F)(F)F | 20 | < 1 | 4.4 |  |  | EC50 [5]: 135 nM; IC50 (Cytochrome P450 2C9): > 38000 nM; Ratio EC50 (Homo sapiens): > 200; IC50 (Cytochrome P450 2D6): > 38000 nM; IC50 (Cytochrome P450 3A4): > 38000 nM; microsomal CLint [6]: 23.3 µL/min/mg; EC50 [7]: 30000 nM; microsomal CLint [8]: 2.4 µL/min/mg |
| Cc1cccc2c1CN(C(=O)c1cc(S(C)(=O)=O)ccc1O[C@@H](C)C(F)(F)F)C2 |  | 73 (≈ 171 µM) | 4.2 | > 30000 | 3360 |  |
| CC(C)Oc1ccc(S(C)(=O)=O)cc1C(=O)N1Cc2cc(C(F)(F)F)cnc2C1 | 1 | 114 (≈ 266 µM) | 4.1 | > 30000 | 70 | inhibition at 10 µM (hERG (KCNH2)): 10% |
| C[C@H](Oc1ccc(S(C)(=O)=O)cc1C(=O)N1Cc2ccc(N3CCOCC3)cc2C1)C(F)(F)F |  | 355 (≈ 712 µM) | 4.3 | > 30000 | 275 |  |
| C[C@H](Oc1ccc(S(C)(=O)=O)cc1C(=O)N1Cc2ccccc2C1)C(F)(F)F |  | < 1 | 0.8 | > 30000 | 2540 |  |
| C[C@H](Oc1ccc(S(C)(=O)=O)cc1C(=O)N1Cc2ccc(N3CCN(C)CC3)cc2C1)C(F)(F)F |  | 490 (≈ 958 µM) | 1.5 | > 30000 | 2080 |  |
| COc1ccc2c(c1)CN(C(=O)c1cc(S(C)(=O)=O)ccc1O[C@@H](C)C(F)(F)F)C2 |  | 46 (≈ 104 µM) | 2.7 | > 30000 | 180 |  |
| CS(=O)(=O)c1ccc(OCCC(F)(F)F)c(C(=O)N2Cc3ccc(C4CCOCC4)cc3C2)c1 |  | 334 (≈ 671 µM) | 4.1 | > 30000 | 137 |  |
| C[C@H](Oc1ccc(S(C)(=O)=O)cc1C(=O)N1Cc2ccc(-c3ccncc3)cc2C1)C(F)(F)F | 3 | 25 (≈ 51 µM) | 4.2 | > 30000 | 17 | inhibition at 10 µM (hERG (KCNH2)): 58% |
| CS(=O)(=O)c1ccc(-c2ccc(F)c(F)c2)c(C(=O)N2Cc3cc(C(F)(F)F)cnc3C2)c1 | 1 | 42 (≈ 87.1 µM) | 6.4 | > 30000 | 30 | inhibition at 10 µM (hERG (KCNH2)): 38% |
| C[C@H](Oc1ccc(S(C)(=O)=O)cc1C(=O)N1Cc2cnc(C(F)(F)F)cc2C1)C(F)(F)F |  | 470 (≈ 974 µM) | 3.9 | > 30000 | 132 |  |
| C[C@H](Oc1ccc(S(C)(=O)=O)cc1C(=O)N1Cc2ccc(C(F)(F)F)cc2C1)C(F)(F)F | 2 | 1 (≈ 2.08 µM) | 0.7 | > 30000 | 21 | Vd [9]: 2.9 L/kg; bioavailability [10]: 23%; clearance [11]: 1.7 mL/min/kg; inhibition at 10 µM (hERG (KCNH2)): 59%; Kp [12]: 1 |
| C[C@H](Oc1ccc(S(C)(=O)=O)cc1C(=O)N1Cc2ccc(-c3ccccc3)cc2C1)C(F)(F)F | 6 | 4 (≈ 8.17 µM) | 2.6 | 12000 | 13 | inhibition at 10 µM (hERG (KCNH2)): 67% |
| C[C@H](Oc1ccc(S(C)(=O)=O)cc1C(=O)N1Cc2ccc(C(F)(F)F)nc2C1)C(F)(F)F |  | 429 (≈ 889 µM) | 5.5 | > 30000 | 250 |  |
| CC(C)COc1ccc(S(C)(=O)=O)cc1C(=O)N1Cc2cc(C(F)(F)F)cnc2C1 |  | 445 (≈ 1010 µM) | 5.5 | > 30000 | 30 | inhibition at 10 µM (hERG (KCNH2)): 37% |
| C[C@H](Oc1ccc(S(C)(=O)=O)cc1C(=O)N1Cc2ccc(C3CCCCO3)cc2C1)C(F)(F)F (stereo partly specified) |  | < 1 | 0.9 | > 30000 | 205 |  |
| CS(=O)(=O)c1ccc(OCc2ccccc2)c(C(=O)N2Cc3cc(C(F)(F)F)cnc3C2)c1 |  | 72 (≈ 151 µM) | 0.8 | > 30000 | 805 |  |
| C[C@H](Oc1ccc(S(C)(=O)=O)cc1C(=O)N1Cc2ccc(N3CCCC3)cc2C1)C(F)(F)F |  | < 1 | 0.8 | 14300 | 180 |  |
| CS(=O)(=O)c1ccc(N2CCOCC2)c(C(=O)N2Cc3cc(C(F)(F)F)cnc3C2)c1 |  | 495 (≈ 1090 µM) | 0.9 | > 30000 | 3000 |  |
